# Screens as filed in PubChem.
# mABHD4 FP: inhibitors of mouse ABHD4; purified mABHD4, FP-Rh probe fluorescence polarization; hit rate 0.54% among 370,000; inhibition, % at 8.92 µM;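 active = inhibition exceeding the mean over every tested compound plus 3 SD, cut at about 30% in these data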;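 note: 0% = plate median of compound wells and 100% = S159A mutant with DMSO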
# Target sequence (Q8VD66 whole entry, looked up): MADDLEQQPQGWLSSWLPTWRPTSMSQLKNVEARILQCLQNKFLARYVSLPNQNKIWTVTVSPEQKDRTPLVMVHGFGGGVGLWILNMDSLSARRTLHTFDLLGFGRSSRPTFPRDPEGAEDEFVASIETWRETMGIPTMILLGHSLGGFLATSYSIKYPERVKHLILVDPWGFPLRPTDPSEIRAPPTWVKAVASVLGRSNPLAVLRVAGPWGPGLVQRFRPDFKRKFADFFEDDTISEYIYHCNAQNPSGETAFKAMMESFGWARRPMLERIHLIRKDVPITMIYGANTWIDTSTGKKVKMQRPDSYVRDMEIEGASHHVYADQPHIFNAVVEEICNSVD
#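 Doses – 8.92 µM, single dose · Material – wild-type mouse ABHD4 protein · Replication – single well per compound (singlicate) · Measure – percent inhibition of probe binding, normalized to plate controls · Schedule – 45 min compound pre-incubation plus 60 min probe step, 25 °C · Detection – fluorescence polarization with parallel and perpendicular emission, 525/598 nm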
# DAGLB inhibitor: diacylglycerol lipase beta (human) inhibition; Q8NCG7; HEK293T DAGLB membrane lysate, EnzChek fluorogenic substrate; inhibition, % at 5.17 µM; hit rate 0.059% among 340,000; in the data active = inhibition above about 34%;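 note: 0% = enzyme with vehicle and 100% = wells lacking enzyme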
# SIAE primary: human SIAE inhibition, primary screen | SIAE FP-Rh probe binding, fluorescence polarization | inhibition, % at 9.66 µM | hit rate 0.69% among 370,000 | AID 1053197 | Q9HAT2;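 active = inhibition above a cutoff: mean of compounds within the control limits plus 3 SD of those, cut at about 17% in these data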;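 note: 0% = plate median of compound wells and 100% = probe without SIAE protein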
# TCR-CD3 inh: inhibitors of human TCR-CD3 interaction | hit rate 0.37% among 360,000 | inhibition, % at 9.4 µM | TAMRA-labeled TCR probe fluorescence, biochemical | AID 651800;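 note: recombinant mutant TCR 2C K166C tagged with TAMRA read by polarization; 0% = receptor in buffer alone and 100% = receptor with positive control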
# HTRA1 inh: HTRA1 (human) protease inhibition; Q92743; recombinant HTRA1, FP-rhodamine activity-based probe, fluorescence polarization; inhibition, % at 5.96 µM; hit rate 0.5% among 340,000; AID 504803; in the data active = inhibition above about 36%;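 note: 0% = enzyme with DMSO and 100% = wells lacking enzyme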
# BSA probe FL: interferes with TAMRA-BSA probe, flagging TCR-CD3 hits. shares compounds with TCR-CD3 inh. TAMRA-labeled BSA probe fluorescence counterscreen. inhibition, % at 9.4 µM. hit rate 10% among 1,200. AID 652035; in the data active = inhibition above about 23%;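 note: 0% = buffer low control and 100% = reference high control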
# TCR-CD3 inh conf: TCR-CD3 interaction inhibition, confirmation; inhibition, % at 9.4 µM; hit rate 48% among 1,200; shares compounds with TCR-CD3 inh; TAMRA-labeled TCR probe fluorescence binding assay
# mABHD4 conf: confirmation of mouse ABHD4 inhibitors | purified mABHD4, FP-Rh probe fluorescence polarization | hit rate 55% among 1,800 | shares compounds with mABHD4 FP | inhibition, % at 8.92 µM;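 active = mean inhibition across replicates above the hit cutoff set in the primary screen, cut at about 30% in these data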;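 note: 0% = wild-type ABHD4 with DMSO and 100% = catalytically dead S159A mutant with DMSO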
# SIAE confirm: human SIAE inhibition, confirmation | shares compounds with SIAE primary | SIAE FP-Rh activity-based probe, fluorescence polarization | hit rate 13% among 2,300 | AID 1117263 | inhibition, % at 9.66 µM;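 active = mean inhibition of the replicates above the hit cutoff set in the primary screen, cut at about 17% in these data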;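 note: 0% = SIAE with DMSO and probe and 100% = probe without SIAE; inhibitors lower polarization as more probe stays unbound to SIAE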
# Active calls of the source: *; nt = no result shown. In the library only some 1.6% were active in any assay of this set; here they are far more common. Cut-off read from the data, not from the text of the source, unless noted: active = inhibition above about 19%; inactive = the rest.
SMILES,mABHD4 FP,DAGLB inhibitor,SIAE primary,TCR-CD3 inh,HTRA1 inh,BSA probe FL,TCR-CD3 inh conf,mABHD4 conf,others
CCN(CC)C(=O)CC[C@H]1CC[C@]2(CCCN(Cc3nccn3C)C2)O1,2,nt,3,nt,nt,nt,nt,nt,
CCN(CC)c1cccc(OCC(=O)N(C)CCC#N)c1,63*,-2,-46,21*,23,-70,-25,-53,
O=[N+]([O-])c1ccc(O)c(/C=N/NC(=S)Nc2ccc(Cl)cc2Cl)c1,35*,13,14,23*,32,-2,33*,27,
O=C1C(=Cc2ccco2)CCC1=Cc1ccco1,31*,-4,12,45*,34,-7,17,6,
O=C(CSc1nnc(-c2ccco2)c(-c2ccco2)n1)c1ccccc1,46*,8,10,35*,27,-16,19*,17,
C/C(=N\NC(=O)c1cc(O)ccc1O)c1cccc(NC(=O)c2cccc(Cl)c2)c1,54*,2,33*,43*,2,-13,15,36*,SIAE confirm=20*
Oc1c(N=Nc2nn[nH]n2)ccc2ccccc12,26,nt,25*,37*,nt,146*,104*,nt,SIAE confirm=44*
COC(=O)c1ccc2nc(-c3ccco3)c(Cc3ccsc3)n2c1,7,nt,3,8,nt,nt,nt,nt,
Cc1ccsc1S(=O)(=O)n1c(CN2CCOCC2)nc2ccccc21,4,nt,6,nt,nt,nt,nt,nt,
O=C1NC(=S)S/C1=C\C=C\c1ccc([N+](=O)[O-])o1,42*,14,0,32*,8,-1,29*,28,
CCCC(=O)OC[C@H]1CN(C2CCCC2)S(=O)(=O)c2c(Oc3ccc(F)cc3)cccc2O1,-6,nt,-8,-2,nt,nt,nt,nt,
CN(C)S(=O)(=O)c1cccc(NC(=S)NC(=O)c2ccco2)c1,0,0,-1,0,-3,nt,nt,nt,
O=C1c2cccc3c(O)ccc(c23)C(=O)N1c1ccc(Cl)cc1,57*,-167,37*,32*,34,26*,21*,31*,SIAE confirm=10
N#C/C(=C\c1cc(O)c(O)c(O)c1)C(N)=O,38*,-2,0,32*,18,-6,13,20,
O=C1C=CC(=O)c2c(O)c(N3CCN(CCO)CC3)c(Cl)c(O)c21,35*,4,10,63*,35,10,39*,79*,
O=C(N[C@H](Cc1ccccc1)C(=O)N1CCN(C(=O)N2CCCCC2)CC1)[C@H]1O[C@@H](n2ccc(=O)[nH]c2=O)[C@H](O)[C@@H]1O,7,nt,-1,10,nt,nt,nt,nt,
COCCN1C=C2C(=O)C(C)(OC(=O)CCC(=O)OC)C(=O)C(Br)=C2C=C1c1ccc(OC)cc1 (stereo not drawn),nt,2,nt,nt,27,nt,nt,nt,
Oc1cc2c(cc1O)[C@H]1c3ccc(O)c(O)c3OC[C@@]1(O)C2,33*,0,-9,128*,24,65*,116*,12,
CC(=O)Nc1ccc(N2C(=O)c3cccc4c(O)ccc(c34)C2=O)cc1,24,-143,26*,54*,34,74*,52*,nt,SIAE confirm=17*
COC(=O)[C@]12C[C@H](CC(=O)NCc3cccc(C(F)(F)F)c3)C(=O)N(Cc3ccc4c(c3)OCO4)C1=C[C@H](C(C)C)O[C@@H]2C1CC1,-14,nt,-7,nt,nt,nt,nt,nt,
COc1cccc(CNC(=O)[C@H]2CCCN2C(=O)[C@H]2CCCN2C(=O)N2CCCCC2)c1,3,nt,6,1,nt,nt,nt,nt,
Cc1ccc(NC(=O)[C@@H](Cc2ccccc2)NC(=O)[C@H]2O[C@@H](n3ccc(=O)[nH]c3=O)[C@H](O)[C@@H]2O)cc1C,-6,nt,0,3,nt,nt,nt,nt,
CCC(NC(=O)Nc1ccc(O)cc1)(C(F)(F)F)C(F)(F)F,62*,-1,12,28*,28,4,2,28,
O=C(COc1ccccc1)Nc1nc2cc3c(cc2s1)OCCO3,-13,-3,-22,6,3,nt,nt,nt,
CC(=O)N1c2cc(S(=O)(=O)N3CCN(c4ccccc4F)CC3)c(Br)cc2CC1C (stereo not drawn),-6,nt,-5,nt,nt,nt,nt,nt,
SMILES,mABHD4 FP,DAGLB inhibitor,SIAE primary,TCR-CD3 inh,HTRA1 inh,BSA probe FL,TCR-CD3 inh conf,mABHD4 conf,others
COc1ccccc1N1CCN(C(=O)CSc2nnnn2C2CC2)CC1,1,3,1,3,2,nt,nt,nt,
Cc1cc(N2CCN(CC(C)(C)O)C[C@H]2C)ccc1N1CCN(Cc2ccccc2)[C@@H](C)C1,-2,nt,2,0,nt,nt,nt,nt,
O=S1(=O)N[C@@H](Cc2ccccc2)COc2cccc(N3CCCCC3)c21,-4,nt,-3,3,nt,nt,nt,nt,
COc1cc(/C=C/C(=O)OCC(=O)N2CCC(C)CC2)ccc1O,-4,-2,8,-1,-6,nt,nt,nt,
C/C(=N\NC(=O)COc1cccc(C)c1)c1ccc2ccccc2c1O,49*,2,-3,28*,13,-14,16,46*,
COc1ccccc1NC(=O)c1sc2nc(-c3ccco3)ccc2c1N,nt,-4,nt,nt,-4,nt,nt,nt,
COc1ccc(NC(=O)c2ccccc2NS(=O)(=O)c2ccc(C)cc2)c([N+](=O)[O-])c1,1,5,0,-9,-9,nt,nt,nt,
O=C(NCCc1ccc(Cl)cc1)c1ccc2c(c1)ncn2C1CCCCC1,4,nt,-2,nt,nt,nt,nt,nt,
Cn1cnnc1SCC(=O)Nc1ccc(S(=O)(=O)N2CCCC2)cc1,3,0,-2,3,-2,nt,nt,nt,
Cc1c(C(=O)NNC(=O)c2ccccc2O)oc2ccccc12,24,7,21*,23*,28,-9,25*,nt,SIAE confirm=10
COc1cc(C2Nc3c(F)cccc3C3C=CCC32)cc(Br)c1OC (stereo not drawn),5,-11,4,1,-4,nt,nt,nt,
C[C@H](O)[C@@H]1CN2CCc3c([nH]c4cccc(-c5ccccc5)c34)[C@@H]2C[C@@H]1N(C)C(=O)Nc1ccccc1,5,nt,5,nt,nt,nt,nt,nt,
[O-][n+]1c2ccccc2[n+]([O-])c2cc(O)ccc21,31*,2,10,21*,28,10,22*,35*,
Cc1cc2c(cc1S(=O)(=O)N1CCN(c3cccc(C)c3C)CC1)OCCN2C,129*,-3,87*,127*,-9,-1,2,78*,SIAE confirm=58*
O=C(N/N=C/c1ccncc1)c1cc([N+](=O)[O-])cc([N+](=O)[O-])c1O,32*,13,3,38*,34,4,48*,36*,
O=C(Nc1ccccc1)Nc1nc(-c2ccc(F)cc2)cs1,1,-2,4,-3,-1,nt,nt,nt,
O=C(COC(=O)c1c2c(nc3ccccc13)/C(=C/c1ccco1)CC2)NC1CCCC1,51*,7,27*,23*,60*,-18,13,28,
O=C1[C@@H](C2CCCCC2)[C@@H]2c3ccccc3C=NN2[C@@H]2c3ccccc3C=NN12,-2,nt,1,nt,nt,nt,nt,nt,
